According to ChEMBL document CHEMBL1158565, “Antagonism of 4-substituted 1,4-dihydropyridine-3,5-dicarboxylates toward voltage-dependent L-type Ca2+ channels Ca V 1.3 and Ca V 1.2” (Bioorg Med Chem, 2010):
One block for each compound: values may come before it.

Tests used:
[1] = Selectivity ratio of IC50 for Cav1.2 to IC50 for Cav1.3
[2] = molecular target: T1, Voltage-dependent L-type calcium channel subunit alpha-1C (Oryctolagus cuniculus, UniProt P15381); assay: Antagonist activity at rabbit Cav1.2 expressed in tsA201 cells assessed as inhibition of voltage pulse-induced calcium current at 10 nM by whole-cell patch-clamp recording
T1 sequence (P15381 whole entry): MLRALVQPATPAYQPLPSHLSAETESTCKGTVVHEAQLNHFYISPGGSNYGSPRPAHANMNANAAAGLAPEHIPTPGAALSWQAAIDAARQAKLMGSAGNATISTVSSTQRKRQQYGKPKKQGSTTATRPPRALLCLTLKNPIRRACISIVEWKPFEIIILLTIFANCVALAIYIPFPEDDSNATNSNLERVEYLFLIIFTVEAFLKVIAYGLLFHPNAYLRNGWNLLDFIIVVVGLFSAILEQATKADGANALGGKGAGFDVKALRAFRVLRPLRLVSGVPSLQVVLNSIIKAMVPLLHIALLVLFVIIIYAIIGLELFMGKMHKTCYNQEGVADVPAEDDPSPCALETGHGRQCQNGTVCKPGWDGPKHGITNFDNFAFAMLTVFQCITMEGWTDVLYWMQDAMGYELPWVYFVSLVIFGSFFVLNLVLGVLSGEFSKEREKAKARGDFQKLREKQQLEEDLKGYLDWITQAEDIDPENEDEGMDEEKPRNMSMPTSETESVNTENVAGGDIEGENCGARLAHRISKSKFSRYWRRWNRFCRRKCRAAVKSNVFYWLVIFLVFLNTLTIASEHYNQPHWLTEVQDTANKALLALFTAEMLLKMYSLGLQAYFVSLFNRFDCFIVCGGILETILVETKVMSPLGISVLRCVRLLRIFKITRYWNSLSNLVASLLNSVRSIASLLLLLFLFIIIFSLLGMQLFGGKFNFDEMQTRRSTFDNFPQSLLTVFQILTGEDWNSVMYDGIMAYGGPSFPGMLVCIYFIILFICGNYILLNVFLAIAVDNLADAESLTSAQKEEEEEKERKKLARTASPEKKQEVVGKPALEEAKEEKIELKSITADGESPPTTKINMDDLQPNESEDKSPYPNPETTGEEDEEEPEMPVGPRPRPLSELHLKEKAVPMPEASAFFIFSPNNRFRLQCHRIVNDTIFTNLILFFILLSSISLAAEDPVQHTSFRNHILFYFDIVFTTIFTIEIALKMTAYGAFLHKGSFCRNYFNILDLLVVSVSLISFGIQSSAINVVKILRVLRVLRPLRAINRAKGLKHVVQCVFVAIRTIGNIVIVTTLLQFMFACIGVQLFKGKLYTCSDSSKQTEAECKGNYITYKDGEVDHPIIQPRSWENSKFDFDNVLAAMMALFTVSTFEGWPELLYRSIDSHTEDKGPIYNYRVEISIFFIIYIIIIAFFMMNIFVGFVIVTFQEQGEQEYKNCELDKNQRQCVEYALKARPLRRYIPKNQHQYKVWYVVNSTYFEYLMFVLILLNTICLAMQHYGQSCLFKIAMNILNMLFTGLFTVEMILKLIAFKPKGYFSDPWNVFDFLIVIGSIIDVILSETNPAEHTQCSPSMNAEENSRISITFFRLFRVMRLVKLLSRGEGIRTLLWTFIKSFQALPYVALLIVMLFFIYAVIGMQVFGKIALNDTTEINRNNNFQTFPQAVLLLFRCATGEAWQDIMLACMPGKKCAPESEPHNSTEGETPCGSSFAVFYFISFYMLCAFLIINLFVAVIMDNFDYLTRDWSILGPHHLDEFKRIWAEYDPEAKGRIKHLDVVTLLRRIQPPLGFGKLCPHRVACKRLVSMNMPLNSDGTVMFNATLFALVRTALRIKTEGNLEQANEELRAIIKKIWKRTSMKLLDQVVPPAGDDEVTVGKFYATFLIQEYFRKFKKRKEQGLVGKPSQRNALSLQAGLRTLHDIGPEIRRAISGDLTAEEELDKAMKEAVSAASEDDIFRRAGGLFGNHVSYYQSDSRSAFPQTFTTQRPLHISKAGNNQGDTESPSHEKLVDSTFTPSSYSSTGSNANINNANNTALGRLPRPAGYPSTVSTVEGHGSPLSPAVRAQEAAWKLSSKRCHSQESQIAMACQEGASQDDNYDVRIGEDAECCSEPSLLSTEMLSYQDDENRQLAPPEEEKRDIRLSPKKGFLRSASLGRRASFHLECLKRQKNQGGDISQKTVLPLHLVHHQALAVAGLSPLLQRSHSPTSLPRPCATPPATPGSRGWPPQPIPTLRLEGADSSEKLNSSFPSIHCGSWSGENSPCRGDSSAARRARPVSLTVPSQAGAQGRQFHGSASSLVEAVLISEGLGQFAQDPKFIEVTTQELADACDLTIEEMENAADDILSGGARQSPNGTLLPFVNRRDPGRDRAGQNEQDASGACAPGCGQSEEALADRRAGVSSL

[3] = Selectivity ratio of antagonist activity at rat Cav1.3 to antagonist activity at rabbit Cav1.2 at 10 nM; format: functional
Procedure, shortened: (§1)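 Percent inhibition of Cav1.3 current was divided by that of Cav1.2 at the same concentration. Currents were from whole-cell patch clamp in transiently transfected tsA201 cells: Ba2+ bath, pH 7.4, steps from -60 mV, about 22 °C.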

[4] = molecular target: Voltage-dependent L-type calcium channel subunit alpha-1D (Rattus norvegicus) (UniProt P27732); assay: Antagonist activity at rat Cav1.3 expressed in HEK293 cells assessed as inhibition of voltage pulse-induced calcium current at 10 nM by whole-cell patch-clamp recording
Voltage-dependent L-type calcium channel subunit alpha-1D (Rattus norvegicus), sequence (P27732 whole entry, the tested form may be a part): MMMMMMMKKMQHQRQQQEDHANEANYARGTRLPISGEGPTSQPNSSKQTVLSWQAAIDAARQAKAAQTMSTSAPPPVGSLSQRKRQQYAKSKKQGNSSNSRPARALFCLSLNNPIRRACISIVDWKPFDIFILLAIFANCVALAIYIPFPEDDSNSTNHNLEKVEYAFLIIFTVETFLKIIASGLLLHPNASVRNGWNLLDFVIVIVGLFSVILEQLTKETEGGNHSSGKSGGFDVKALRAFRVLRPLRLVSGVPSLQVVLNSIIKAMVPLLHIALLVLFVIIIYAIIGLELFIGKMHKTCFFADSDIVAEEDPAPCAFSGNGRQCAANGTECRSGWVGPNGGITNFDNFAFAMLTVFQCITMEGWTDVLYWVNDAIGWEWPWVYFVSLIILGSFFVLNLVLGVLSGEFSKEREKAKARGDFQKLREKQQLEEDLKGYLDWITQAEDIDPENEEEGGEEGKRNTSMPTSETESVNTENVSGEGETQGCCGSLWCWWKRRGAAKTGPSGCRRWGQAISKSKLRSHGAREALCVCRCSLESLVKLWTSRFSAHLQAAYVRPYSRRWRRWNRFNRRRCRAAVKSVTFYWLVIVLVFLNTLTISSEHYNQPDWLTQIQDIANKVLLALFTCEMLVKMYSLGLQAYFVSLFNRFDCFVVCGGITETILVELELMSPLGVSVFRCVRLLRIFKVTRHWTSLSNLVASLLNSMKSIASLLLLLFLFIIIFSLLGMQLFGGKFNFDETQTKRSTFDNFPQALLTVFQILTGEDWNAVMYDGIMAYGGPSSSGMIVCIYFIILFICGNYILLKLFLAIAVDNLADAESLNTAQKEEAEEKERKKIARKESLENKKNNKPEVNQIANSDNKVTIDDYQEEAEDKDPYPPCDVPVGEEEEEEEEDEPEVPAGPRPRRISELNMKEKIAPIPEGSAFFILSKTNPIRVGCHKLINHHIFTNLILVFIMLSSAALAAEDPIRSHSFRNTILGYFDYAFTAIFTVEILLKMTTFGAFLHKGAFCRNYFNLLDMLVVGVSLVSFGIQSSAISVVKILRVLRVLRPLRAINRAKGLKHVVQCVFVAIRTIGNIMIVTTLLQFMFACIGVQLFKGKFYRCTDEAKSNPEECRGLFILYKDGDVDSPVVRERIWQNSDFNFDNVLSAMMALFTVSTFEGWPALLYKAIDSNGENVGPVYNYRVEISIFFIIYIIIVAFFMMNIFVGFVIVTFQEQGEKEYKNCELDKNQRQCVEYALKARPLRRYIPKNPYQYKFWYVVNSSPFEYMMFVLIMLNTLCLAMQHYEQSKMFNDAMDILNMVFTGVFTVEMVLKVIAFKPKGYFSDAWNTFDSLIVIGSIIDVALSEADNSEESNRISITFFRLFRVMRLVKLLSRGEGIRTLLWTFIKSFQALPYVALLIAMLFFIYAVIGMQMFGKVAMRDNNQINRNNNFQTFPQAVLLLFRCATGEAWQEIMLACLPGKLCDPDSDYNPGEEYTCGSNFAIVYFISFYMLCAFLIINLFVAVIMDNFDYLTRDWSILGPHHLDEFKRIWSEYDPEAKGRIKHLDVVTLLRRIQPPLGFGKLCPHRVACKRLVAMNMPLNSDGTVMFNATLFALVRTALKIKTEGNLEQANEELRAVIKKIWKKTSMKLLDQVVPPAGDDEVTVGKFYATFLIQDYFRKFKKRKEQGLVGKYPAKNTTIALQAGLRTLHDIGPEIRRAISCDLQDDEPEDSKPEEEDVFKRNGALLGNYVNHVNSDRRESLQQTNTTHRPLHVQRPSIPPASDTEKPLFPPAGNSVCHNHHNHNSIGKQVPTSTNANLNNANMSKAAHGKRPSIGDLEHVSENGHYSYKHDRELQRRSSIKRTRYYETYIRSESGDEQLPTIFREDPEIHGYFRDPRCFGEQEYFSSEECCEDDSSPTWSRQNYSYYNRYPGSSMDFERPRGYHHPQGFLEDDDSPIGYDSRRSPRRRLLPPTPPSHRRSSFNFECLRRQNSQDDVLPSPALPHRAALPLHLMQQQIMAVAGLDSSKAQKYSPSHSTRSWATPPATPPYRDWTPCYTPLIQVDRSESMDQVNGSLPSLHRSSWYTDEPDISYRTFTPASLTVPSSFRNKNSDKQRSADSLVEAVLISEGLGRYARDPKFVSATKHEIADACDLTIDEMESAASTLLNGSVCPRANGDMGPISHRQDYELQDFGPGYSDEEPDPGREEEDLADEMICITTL

[5] = molecular target: Voltage-dependent L-type calcium channel subunit alpha-1D (Rattus norvegicus) (UniProt P27732); assay: Antagonist activity at rat Cav1.3 expressed in HEK293 cells assessed as inhibition of voltage pulse-induced calcium current at 10 nM by FLIPR calcium 4 assay; format: functional, cell-based; settings: in the assay text read “by whole-cell patch-clamp recording” for “by FLIPR calcium 4 assay”
Procedure, shortened: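 Whole-cell patch clamp on tsA201 cells transiently cotransfected with rabbit Cav1.2 α1C or rat Cav1.3 α1D, Cavβ3 and Cavα2δ-1 (1:1:1) plus GFP. GFP cells were recorded after replating at 48 h. Bath (mM): 110 NaCl, 1 MgCl2, 10 BaCl2, 10 HEPES, 10 glucose, 20 CsCl, pH 7.4. Compound was diluted from DMSO stock and perfused. Pulses ran from -60 mV to +10 or 0 mV with tetrodotoxin at about 22 °C. Read-out was percent current inhibition.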

[6] = molecular target: T1, Voltage-dependent L-type calcium channel subunit alpha-1C; assay: Antagonist activity at rabbit Cav1.2 expressed in HEK293 cells assessed as inhibition of voltage pulse-induced calcium current at 1000 nM by FLIPR calcium 4 assay; format: functional, cell-based
[7] = molecular target: Voltage-dependent L-type calcium channel subunit alpha-1D (Rattus norvegicus) (UniProt P27732); assay: Antagonist activity at rat Cav1.3 expressed in tsA201 cells assessed as inhibition of voltage pulse-induced calcium current at 500 nM by whole-cell patch-clamp recording
[8] = Selectivity ratio of antagonist activity at rat Cav1.3 to antagonist activity at rabbit Cav1.2 at 500 nM; format: functional; procedure, shortened: as §1
[9] = molecular target: T1, Voltage-dependent L-type calcium channel subunit alpha-1C; assay: Antagonist activity at rabbit Cav1.2 expressed in tsA201 cells assessed as inhibition of voltage pulse-induced calcium current at 500 nM by whole-cell patch-clamp recording

Structure (SMILES): COCCOC(=O)C1=C(C)NC(C)=C(C(=O)OC(C)C)C1c1cccc([N+](=O)[O-])c1 (stereo unspecified)
- Ratio IC50 [1]: 20

Structure (SMILES): CCOC(=O)C1=C(C)NC(C)=C(C(=O)OCC)C1c1cccc([N+](=O)[O-])c1
- inhibition at 0.01 µM [2]: 32%
- Selectivity ratio [3]: 1.34
- inhibition [4]: 43%

Structure (SMILES): CCOC(=O)C1=C(CC)NC(CC)=C(C(=O)OCC)C1c1ccc([N+](=O)[O-])cc1
- inhibition at 1 µM [6]: 58%

The next lines start with results.

- inhibition [5]: 26%
Structure (SMILES): CCOC(=O)C1=C(C)NC(C)=C(C(=O)OC)C1c1ccccc1[N+](=O)[O-] (stereo unspecified)
- inhibition at 0.01 µM [2]: 41%
- Selectivity ratio [3]: 0.63

- inhibition [7]: 43%
Structure (SMILES): CCOC(=O)C1=C(C)NC(C)=C(C(=O)OCC)C1c1cc2cc(Br)ccc2[nH]1
- Selectivity ratio [8]: 1.03
- inhibition at 0.5 µM [9]: 42%
